Laboratory results from ChEMBL document CHEMBL4130559, “Structure-Based Discovery of Thiosemicarbazone Metalloproteinase Inhibitors for Hemorrhage Treatment in Snakebites” (ACS Med Chem Lett, 2017).

Legend:
[1] = target: T1, Snake venom metalloproteinase neuwiedase (Bothrops pauloensis, UniProt Q9I9R4); test: Inhibition of Bothrops pauloensis MP1 assessed as reduction in azocaseinolytic activity after 30 mins
T1 sequence (Q9I9R4 whole entry): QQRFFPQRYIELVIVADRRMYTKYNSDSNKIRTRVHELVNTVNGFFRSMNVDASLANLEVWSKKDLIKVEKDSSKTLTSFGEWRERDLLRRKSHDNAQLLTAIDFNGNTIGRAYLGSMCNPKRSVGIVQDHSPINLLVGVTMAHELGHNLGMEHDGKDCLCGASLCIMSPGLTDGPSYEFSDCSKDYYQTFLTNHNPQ
Summary of the method: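 Purified BpMP-I (7.5 μg per reaction) was preincubated with compound for 30 min at 37 °C. It was then added to azocasein (1 mg/mL) in 0.05 M Tris–HCl pH 7.8 with 0.15 M NaCl and incubated for 30 min at 37 °C. The reaction was stopped with 20% TCA, held 30 min at room temperature and centrifuged. Supernatant was read at A405. IC50 is the concentration giving 50% loss of azocaseinolytic activity.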

Snake venom [2] = test: Antihemorrhagic activity in Bothrops pauloensis crude venom injected Swiss mouse assessed as reduction in hemorrhagic halo at 1:1 venom to compound ratio administered via intradermal route; format: functional; parameters: scale not given: the % may be the effect or the level left
Snake venom [3] = test: Antihemorrhagic activity in Bothrops pauloensis crude venom injected Swiss mouse assessed as reduction in hemorrhagic halo at 1:5 venom to compound ratio administered via intradermal route; format: functional; parameters: scale not given: the % may be the effect or the level left
Snake venom [4] = test: Antihemorrhagic activity in Bothrops pauloensis crude venom injected Swiss mouse assessed as reduction in hemorrhagic halo at 1:10 venom to compound ratio administered via intradermal route; format: functional; parameters: scale not given: the % may be the effect or the level left
Snake venom [5] = test: Antihemorrhagic activity in Bothrops pauloensis crude venom injected Swiss mouse assessed as reduction in hemorrhagic halo at 1:1 to 1:20 venom to compound ratio administered via intradermal route; format: functional
Snake venom [6] = test: Antihemorrhagic activity in Bothrops pauloensis crude venom injected Swiss mouse assessed as reduction in hemorrhagic halo at 1:10 venom to compound ratio administered via intradermal route 10 mins after venom injection; format: functional; parameters: scale not given: the % may be the effect or the level left
Summary of the method: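 Treatment protocol in Swiss male mice (n = 4, 18–22 g). B. pauloensis crude venom (16.3 μg, two minimum hemorrhagic doses) was injected intradermally in the dorsal region. Compound followed 10 min later by the same route at 1:10 venom/compound (w/w). At 150 min the mice were anesthetized and killed, and the skin halo was measured by caliper. Results are percent inhibition versus venom-only controls, mean ± SD.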

Snake venom [7] = test: Antihemorrhagic activity in Bothrops pauloensis crude venom injected Swiss mouse assessed as reduction in hemorrhagic halo at 1:20 venom to compound ratio administered via intradermal route; format: functional

Row | SMILES | IC50 [1] | IC50 ([1]; read-out: IC50) [mM] | further results
1 | NC(=O)N/N=C/c1cccc(O)c1 | Not Active |  | 
2 | NC(=S)N/N=C/c1ccc(Br)cc1 |  | 3.14 | 
3 | COc1ccc(/C=N/NC(N)=S)cc1 |  | 3.01 | 
4 | NC(=S)N/N=C/c1ccccc1 [PHENYLTHIOSEMICARBAZONE] |  | 4.22 | 
5 | NC(=O)N/N=C/c1ccc(O)cc1 | Not Active |  | 
6 | NC(=O)N/N=C/c1ccc(O)cc1O | Not Active |  | 
7 | COc1ccc(/C(CCCC(=O)O)=N/NC(N)=S)cc1 |  | 0.00177 | Activity (Snake venom [2]): 41%; Activity (Snake venom [3]): 84%; Activity (Snake venom [4]): 100%; Activity (Snake venom [5]): Dose-dependent effect; Activity (Snake venom [6]): 31%; inhibition (INH) (Snake venom [7]): 100%
8 | COc1ccc(/C=N/NC(N)=O)cc1 | Not Active |  | 
9 | NC(=O)N/N=C/c1ccc(C(=O)O)cc1 | Not Active |  | 
10 | NC(=O)N/N=C/c1ccc(Cl)cc1 | Not Active |  | 
11 | COc1ccc(/C=N/NC(N)=S)cc1O |  | 3.41 | 
12 | c1cnc2c(c1)ccc1cccnc12 [PHENANTHROLINE] |  | 0.47 | 
13 | COc1ccc(/C(CCC(=O)O)=N/NC(N)=S)cc1 |  | 0.0791 | inhibition (INH) (Snake venom [7]): 43%
14 | NC(=S)N/N=C/c1ccc(Cl)cc1 |  | 4.25 | 
